We go through 5 molecules from ChEMBL document CHEMBL1141119, “Synthesis and pharmacological evaluation of 1H-imidazoles as ligands for the estrogen receptor and cytotoxic inhibitors of the cyclooxygenase” (J Med Chem, 2005).

The test system of experiment [1] is MCF7. Put plainly: Effective concentration against human ER positive MCF-7 breast cancer cell line evaluated by luciferase assay. Type of experiment: functional, cell-based. The procedure, abridged: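 ER-positive MCF-7 cells stably transfected with the ERE_wtc-luc reporter plasmid (MCF-7 2a). Cells were exposed to the compound over a concentration range. ER binding to the estrogen response element drives luciferase expression, which was measured to build concentration–activation curves relative to estradiol. EC50 was taken from these curves.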

The target of experiment [2] is Prostaglandin G/H synthase 1 (Ovis aries) (UniProt P05979). Put plainly: Inhibitory concentration against ovine cyclooxygenase-1 evaluated by enzyme linked immunosorbent assay.
Experiment [3] deals with MCF7. Put plainly: Treatment upon control (T/C) against hormone dependent MCF-7 breast cancer cells at 10 uM concentration. Conditions: Homo sapiens.

A word on the EC50: it is the midpoint of the concentration-response curve. Lower therefore signals an effect from little substance. In general, IC50 refers to the concentration at which inhibition is half-maximal. A lower IC50 goes with higher potency. `CCc1c(-c2ccc(O)cc2)nc(-c2ccc(O)cc2)n1-c1ccc(O)cc1` registered an EC50 with MCF7 [1] of 77 nM. The molecule further registered an IC50 in experiment [2] above 200 µM. For orientation: T/C means the result in the treated group divided by that in the control group, in per cent. For `Oc1ccc(-c2nc(-c3ccc(O)cc3Cl)cn2-c2ccc(O)cc2)cc1`, the IC50 in experiment [2] came to 8.4 µM. In the experiment on MCF7 [3], this molecule yielded a T/C at 10 µM of 50%.

`Oc1ccc(-n2cc(-c3ccc(O)cc3Cl)nc2-c2ccc(O)cc2Cl)cc1` showed an IC50 in experiment [2] of 8.4 µM. Moreover, the T/C at 10 µM in the experiment with MCF7 [3] was 0%.

`Oc1ccc(-c2cn(-c3ccc(O)cc3)c(-c3ccc(O)cc3)n2)cc1`: in experiment [2], it took 12.2 µM to reach half-maximal inhibition (IC50). Molecule `C[C@]12CC[C@@H]3c4ccc(O)cc4CC[C@H]3[C@@H]1CC[C@@H]2O` [ESTRADIOL] yielded a 50% effective concentration (EC50) in the experiment with MCF7 [1] of 0.08 nM.
